# Assay results taken from article PMC3932306 (Journal of natural products, 2013).
# What was measured:
# [1] = biological target: T1, cathepsin L (Homo sapiens, UniProt P07711); assay: Cathepsin L inhibition assay; format: biochemical; conditions: for Selectivity Index: IC50 of assayed protease / IC50 cathepsin L
# Procedure, shortened: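 Recombinant human cathepsin L (3.0 ng/mL) with 20 µM Z-Phe-Arg-AMC in 50 mM sodium acetate, 100 mM NaCl, 1.0 mM EDTA, 4 mM DTT, pH 5.5, at 25 °C. Fluorescence read at 365/450 nm. Dose-response was […], 3-fold, 333–0.46 nM, in triplicate, with immediate mixing or 30 min enzyme–inhibitor preincubation. Data were scaled to E-64-c/DMSO controls and fitted to a four-parameter logistic model for IC50. Selectivity index = IC50 of the assayed protease / IC50 of cathepsin L for each condition.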
# [2] = biological target: human cathepsin H (Homo sapiens, UniProt P09668); assay: Selectivity: cathepsin H inhibition; format: biochemical; conditions: at the highest assay concentrations
# Procedure, shortened: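 Human cathepsin H (50 ng/mL) in 50 mM potassium phosphate, 3 mM cysteine, 1 mM EDTA, pH 6.4, with 200 µM Arg-AMC substrate. Dose-response ran with 0 min and 30 min enzyme–inhibitor preincubation, otherwise as for the cathepsin L assay, in technical triplicate.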
# [3] = biological target: T1, cathepsin L; assay: Active-site directed probe; format: binding; conditions: 30 min preincubation; enzyme 100 nM
# Procedure, shortened: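 Test compound in a 6-point, 3-fold serial dilution (10% DMSO) was preincubated 30 min at room temperature with recombinant human cathepsin L in 100 mM sodium acetate, 1.0 mM EDTA, 4 mM DTT, pH 5.5. CLIK-148 and DMSO served as controls. Biotinylated epoxide probe DCG-04 (10 µM stock) was added for 30 min at room temperature. Samples were denatured at 70 °C for 5 min, run on 12% Bis-Tris SDS-PAGE and blotted to nitrocellulose. Detection used avidin/biotinylated HRP with chemiluminescence.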
# [4] = biological target: T1, cathepsin L; assay: Reversibility: preincubation-dilution experiment; format: biochemical; conditions: preincubation-dilution and activity-probe experiments
# Procedure, shortened: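 Preincubation-dilution test: cathepsin L at 100-fold final assay concentration was incubated 30 min with a concentrated test compound in 2 µL. The mix was then diluted 100-fold into assay buffer containing 10 µM Z-FR-AMC, 200 µL final. AMC release was monitored continuously in kinetic mode for 2 h. Activity was compared against a vehicle control.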
# [5] = system: murine cathepsin L; conditions: cited from earlier work
# [6] = system: Plasmodium falciparum falcipain proteases; conditions: cited from earlier work
# T1 sequence (P07711 114-333): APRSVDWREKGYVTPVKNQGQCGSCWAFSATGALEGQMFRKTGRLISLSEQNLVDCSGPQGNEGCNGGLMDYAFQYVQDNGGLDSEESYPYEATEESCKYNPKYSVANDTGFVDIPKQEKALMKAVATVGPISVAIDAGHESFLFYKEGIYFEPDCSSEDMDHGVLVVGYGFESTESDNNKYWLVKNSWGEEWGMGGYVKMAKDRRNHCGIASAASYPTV
# Chain of human cathepsin H (P09668 116-335 limits assumed, other chains not shown): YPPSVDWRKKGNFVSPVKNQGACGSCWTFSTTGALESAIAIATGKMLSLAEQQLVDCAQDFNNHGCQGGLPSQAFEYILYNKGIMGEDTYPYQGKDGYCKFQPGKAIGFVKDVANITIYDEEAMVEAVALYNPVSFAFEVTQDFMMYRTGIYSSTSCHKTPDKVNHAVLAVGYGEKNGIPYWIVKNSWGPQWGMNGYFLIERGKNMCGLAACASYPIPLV
structure (smiles),measurement,setting,value
"CC[C@H](C)[C@@H](C(=O)O[C@@H](CC(C)C)C(=O)N[C@@H](CC(C)C)C(=O)N[C@@H](C)/C=C/C(=O)N1C(=O)C=C(OC)[C@@H]1C)N(C)C [compound 1, gallinamide A]",Selectivity Index,[1]; 0 min,1
same,Selectivity Index,[1]; 30 min,1
same,inhibition at 3 µg/mL,[1]; read-out: inhibition of cathepsin L,97 to 99%
same,activity against cathepsin H (in words),[2],inactive
same,concentration giving complete loss of DCG-04 probe labeling,[3],333 nM
same,concentration giving decreased DCG-04 probe labeling,[3],111 nM
same,mode of inhibition,[4],irreversible
same,inhibition of murine cathepsin L (in words),[5],moderate inhibition
same,mode of inhibition of falcipain proteases,[6]; based on kinetic model fitting,"covalent, irreversible inhibitor"
same,inhibition of P. falciparum falcipain proteases (in words),[6],potent inhibition
